Source: ChEMBL document CHEMBL2424526, “Thrombin inhibitory activity of some polyphenolic compounds” (Med Chem Res, 2013)
Activity calls are given as the source filed them. The calls are words filed in the database; no cut-off is given here.

How the values were obtained:
Prothrombin [1] = molecular target: T1, Prothrombin (Homo sapiens, UniProt P00734); experiment: Inhibition of human thrombin amidolytic activity using D-Phe-Pip-Arg-pNA as substrate at 0.1 to 1000 uM preincubated for 10 mins followed by substrate addition measured every 12 secs for 10 mins by spectrophotometric analysis
How it was run: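 Human plasma thrombin (17.6 nM in 50 mM TBS pH 7.4) preincubated 10 min at 37 °C with compound (from 10 mM stocks in 50% DMSO; final DMSO 5%, final thrombin 15.8 nM), then added to 3 mM D-Phe-Pip-Arg-pNA stock.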

Prothrombin [2] = molecular target: T1, Prothrombin; settings: 150 to 1000 uM
Prothrombin [3] = molecular target: T1, Prothrombin; settings: 150 to 1000 uM; remark: listed apart in the source
Prothrombin [4] = molecular target: T1, Prothrombin; experiment: Competitive inhibition of human thrombin using D-Phe-Pip-Arg-pNA as substrate preincubated for 10 mins followed by substrate addition measured every 12 secs for 10 mins by Lineweaver-Burk plot analysis
Prothrombin [5] = molecular target: T1, Prothrombin; experiment: Inhibition of human thrombin assessed as inhibition of fibrinogen polymerization preincubated for 10 mins followed by fibrionogen addition measured for 20 mins
How it was run: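 Thrombin preincubated with compound 10 min at 37 °C, then added (final 10.4 nM) to human fibrinogen (3 mg/ml) in 50 mM TBS with 5 mM CaCl2, pH 7.4. Turbidity at 595 nm read every 12 s for 20 min at 37 °C. Vmax expressed as % of solvent control; 12 independent experiments in duplicate.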

Prothrombin [6] = molecular target: T1, Prothrombin; experiment: Inhibition of human thrombin amidolytic activity using D-Phe-Pip-Arg-pNA as substrate preincubated for 10 mins followed by substrate addition measured every 12 secs for 10 mins by spectrophotometric analysis
Prothrombin [7] = molecular target: T1, Prothrombin; experiment: Inhibition of human thrombin assessed as equilibrium association constant at 50 to 1000 uM by BIAcore analysis
Prothrombin [8] = molecular target: T1, Prothrombin; experiment: Inhibition of human thrombin assessed as inhibition of fibrinogen alpha polymer formation at IC50 after 15 mins by SDS-PAGE analysis
How it was run: (§1)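 Fibrinogen isolated from human plasma, containing factor XIII (3 mg/ml in 50 mM TBS, 5 mM CaCl2), mixed with thrombin (final 10.4 nM) that was preincubated with compound. Incubated at 37 °C and stopped at 5, 15 or 30 min with urea/SDS/β-mercaptoethanol buffer. Run on 7.5 % SDS-PAGE with Coomassie stain. Aα, γ, γ–γ dimer and α-polymer bands scored.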

Prothrombin [9] = molecular target: T1, Prothrombin; experiment: Inhibition of human thrombin assessed as inhibition of fibrinogen gamma-gamma chain formation at IC50 after 15 mins by SDS-PAGE analysis; how it was run: as §1
Prothrombin [10] = molecular target: T1, Prothrombin; experiment: Inhibition of human thrombin assessed as inhibition of fibrinogen gamma-gamma chain formation at IC50 after 5 mins by SDS-PAGE analysis; how it was run: as §1
Prothrombin [11] = molecular target: T1, Prothrombin; experiment: Inhibition of human thrombin assessed as inhibition of band decaying corresponding to fibrinogen gamma chains at IC50 after 30 mins by SDS-PAGE analysis; how it was run: as §1
Prothrombin [12] = molecular target: T1, Prothrombin; experiment: Inhibition of human thrombin assessed as inhibition of fibrinogen alpha-polymer formation at IC50 after 5 mins by SDS-PAGE analysis; how it was run: as §1
Prothrombin [13] = molecular target: T1, Prothrombin; settings: 5 uM
Prothrombin [14] = molecular target: T1, Prothrombin; experiment: Inhibition of human thrombin assessed as response unit at 1000 uM by BIAcore analysis
How it was run: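 Thrombin amine-coupled on a CM5 chip (NHS/EDC, acetate pH 6.0), 25 °C, PBS pH 7.4 running buffer. Polyphenol (100 μl) injected for 600 s at 10 μl/min, followed by 200 s PBS dissociation. Bound level read in RU. Channel regenerated with 0.1 M NaOH and 0.1 M HCl.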

Prothrombin [15] = molecular target: T1, Prothrombin; experiment: Inhibition of human thrombin assessed as inhibition of band decaying corresponding to fibrinogen Aalpha chains at IC50 after 30 mins by SDS-PAGE analysis; how it was run: as §1
Prothrombin [16] = molecular target: T1, Prothrombin; experiment: Inhibition of human thrombin assessed as decrease in platelet aggregation preincubated for 10 mins measured for 10 mins by dual channel chrono-log aggregometric analysis
How it was run: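 Gel-filtered (BSA–Sepharose 2B) human platelets at 1.5 × 10^5/μl in modified Tyrode's buffer pH 7.4, prewarmed 5 min at 37 °C with stirring. Thrombin (final 2.4 nM) preincubated 10 min at 37 °C with compound, then added. Turbidimetric aggregation recorded 10 min (0.77 % DMSO final). Result given as % of control; eight independent experiments in duplicate.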

COc1ccc([C@@H]2CC(=O)c3c(O)cc(O)cc3O2)cc1O
inhibition (Prothrombin [1]): inactive

Oc1cc(O)c2c(c1)O[C@H](c1ccc(O)c(O)c1)[C@H](O)C2
inhibition (Prothrombin [2]): inactive
inhibition (Prothrombin [3]): inactive
inhibition (Prothrombin [4]): Active
inhibition (Prothrombin [5]): inactive
inhibition (Prothrombin [6]): Dose-dependent effect
Ka (Prothrombin [7]): 1.92 ×10² /M

O=C(O)c1cc(O)c(O)c(O)c1
inhibition (Prothrombin [1]): inactive

C[C@@H]1O[C@@H](O[C@H]2[C@H](Oc3cc(O)c4c(c3)O[C@H](c3ccc(O)cc3)CC4=O)O[C@H](CO)[C@@H](O)[C@@H]2O)[C@H](O)[C@H](O)[C@H]1O
inhibition (Prothrombin [1]): inactive

Oc1cc(O)c2cc(O)c(-c3ccc(O)c(O)c3)[o+]c2c1
inhibition (Prothrombin [8]): inactive
inhibition (Prothrombin [9]): inactive
inhibition (Prothrombin [4]): Active
inhibition (Prothrombin [5]): Dose-dependent effect
inhibition (Prothrombin [10]): Active
inhibition (Prothrombin [11]): inactive
inhibition (Prothrombin [12]): Active
inhibition (Prothrombin [6]): Dose-dependent effect
inhibition (Prothrombin [13]): Active
RU (Prothrombin [14]): 2250
inhibition (Prothrombin [15]): inactive
inhibition (Prothrombin [16]): Dose-dependent effect

Oc1cc(O)c2c(c1)O[C@H](c1ccc(O)c(O)c1)[C@H](O)[C@H]2c1c(O)cc(O)c2c1O[C@H](c1ccc(O)c(O)c1)[C@H](O)C2
inhibition (Prothrombin [1]): inactive

O=C1C[C@@H](c2ccc(O)cc2)Oc2cc(O)cc(O)c21
inhibition (Prothrombin [1]): inactive

O=c1c(-c2ccc(O)cc2)coc2cc(O)cc(O)c12
inhibition (Prothrombin [1]): inactive
